ChEMBL document CHEMBL1129409, “5-HT1D receptor agonist properties of novel 2-[5-[[(trifluoromethyl)sulfonyl]oxy]indolyl]ethylamines and their use as synthetic intermediates” (J Med Chem, 1996)

Assays:
[1] = Distribution coefficient (LogD) of compound reported; format: physicochemical; settings: octanol/water
Outline: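 log D calculated with Pallas version 1.2.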

[2] = biological target: T1, 5-hydroxytryptamine receptor 1D (Homo sapiens, UniProt P28221); assay: Displacement of [3H]-5-HT from human 5-hydroxytryptamine 1D receptor alpha expressed in HEK 293 cells; format: cell-based, HEK293
Outline: (§1)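 HEK 293 microsomal membranes expressing human 5-HT1Dα or 5-HT1Dβ, in 50 mM Tris-HCl buffer with 4 mM CaCl2, 0.1% ascorbic acid, pargyline and leupeptine. [3H]-5-HT (final 0.01-150 nM) incubated with membranes and displacer for 30 min at 25 °C. Glass-fibre filtration, then scintillation counting. Nonspecific binding taken with 10^-5 M 5-HT. Nonlinear least-squares fitting (EBDA/LIGAND); mean ± SEM, n=3.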
Target sequence in this assay (P28221 whole entry): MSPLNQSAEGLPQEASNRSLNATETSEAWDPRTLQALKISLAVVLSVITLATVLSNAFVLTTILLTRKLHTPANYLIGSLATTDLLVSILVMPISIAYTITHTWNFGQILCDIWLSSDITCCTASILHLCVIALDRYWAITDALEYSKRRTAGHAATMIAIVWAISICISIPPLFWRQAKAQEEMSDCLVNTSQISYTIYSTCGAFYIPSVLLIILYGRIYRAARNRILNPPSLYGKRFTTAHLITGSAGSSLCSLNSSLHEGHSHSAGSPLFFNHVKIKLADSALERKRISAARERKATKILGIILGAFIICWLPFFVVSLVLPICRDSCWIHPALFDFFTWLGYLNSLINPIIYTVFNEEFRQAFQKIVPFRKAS

[3] = biological target: T1, 5-hydroxytryptamine receptor 1D; assay: (§2) Compound was tested for binding affinity against cloned human 5-hydroxytryptamine 1D receptor alpha expressed in CHO-K1 cells.; format: cell-based
Outline: (§3)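 CHO cell membranes expressing cloned human 5-HT1A, 5-HT1Dα or 5-HT1Dβ receptors, or rat D2 receptors (20-60 µg protein). Radioligands: [3H]-8-OH-DPAT (5-HT1A), [3H]-5-HT (5-HT1D), [3H]U-86170 (D2). Buffers at pH 7.4: 50 mM Tris/5 mM MgCl2 (5-HT1A); the same with 0.1% ascorbic acid (5-HT1D); 20 mM HEPES/10 mM MgSO4 (D2). Nonspecific binding defined with lisuride, serotonin and haloperidol respectively. 11 concentrations in duplicate, 1 h at room temperature (5-HT1D protected from light), filtration.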

[4] = biological target: T1, 5-hydroxytryptamine receptor 1D; assay: Ratio of receptor binding affinities of 5-hydroxytryptamine 1D receptor alpha vs 5-hydroxytryptamine 1D receptor beta
Target sequence in this assay (P28221 whole entry): as above

D(2) dopamine receptor = D(2) dopamine receptor (Rattus norvegicus, UniProt P61169); assay: Binding affinity for rat dopamine D2 receptor expressed in CHO-K1 cells; format: cell-based; outline: as §3
D(2) dopamine receptor, sequence (P61169 whole entry): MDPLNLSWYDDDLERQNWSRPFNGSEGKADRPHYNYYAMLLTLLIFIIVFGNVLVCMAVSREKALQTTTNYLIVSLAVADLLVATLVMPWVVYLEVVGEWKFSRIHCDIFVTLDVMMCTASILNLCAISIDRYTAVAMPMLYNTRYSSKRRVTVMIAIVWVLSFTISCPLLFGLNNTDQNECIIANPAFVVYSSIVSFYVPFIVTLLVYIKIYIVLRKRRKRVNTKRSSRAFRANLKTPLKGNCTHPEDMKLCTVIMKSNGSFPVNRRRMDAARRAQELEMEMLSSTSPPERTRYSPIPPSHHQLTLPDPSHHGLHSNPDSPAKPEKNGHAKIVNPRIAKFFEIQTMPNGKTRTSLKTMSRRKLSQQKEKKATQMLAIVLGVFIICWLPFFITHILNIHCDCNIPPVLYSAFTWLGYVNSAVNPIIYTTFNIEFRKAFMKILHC

[5] = biological target: T2, 5-hydroxytryptamine receptor 1B (Homo sapiens, UniProt P28222); assay: Compound was tested for binding affinity against cloned human 5-hydroxytryptamine 1D receptor beta expressed in CHO-K1 cells.; format: cell-based
T2 sequence (P28222 whole entry): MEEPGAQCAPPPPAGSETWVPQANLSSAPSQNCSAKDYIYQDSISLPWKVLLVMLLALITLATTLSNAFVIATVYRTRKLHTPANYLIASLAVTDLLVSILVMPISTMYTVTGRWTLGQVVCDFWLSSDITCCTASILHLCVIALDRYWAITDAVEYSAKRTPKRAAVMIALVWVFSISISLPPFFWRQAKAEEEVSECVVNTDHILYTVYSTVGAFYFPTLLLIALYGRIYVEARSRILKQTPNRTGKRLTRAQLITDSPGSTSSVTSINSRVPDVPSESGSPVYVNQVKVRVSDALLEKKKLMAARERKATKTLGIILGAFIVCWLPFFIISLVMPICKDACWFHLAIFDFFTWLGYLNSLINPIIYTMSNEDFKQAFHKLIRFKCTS

[6] = biological target: T2, 5-hydroxytryptamine receptor 1B; assay: Compound was tested for binding affinity against human 5-hydroxytryptamine 1D receptor beta clones expressed in human embryonic kidney (HEK 293) cells line.; format: cell-based, HEK293; outline: as §1
Cavia porcellus [7] = assay: The level of 5-HT (prefrontal cortex) measured by means of HPCL with electrochemical detection methods at 50(umol/kg, sc); format: functional
Outline: (§4)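 Male Dunkin-Hartley guinea pigs dosed sc in 0.25% methylcellulose (citric acid added for free bases), 5 mL/kg. Decapitated 60 min after dosing; prefrontal cortex and hypothalamus dissected on ice and stored at -80 °C. 5-HT and 5-HIAA measured by HPLC-electrochemical detection. Expressed as % of vehicle controls, mean ± SEM (n=4-5); ANOVA with Fisher's PLSD.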

Cavia porcellus [8] = assay: The level of 5-HIAA (hypothalamus) measured by means of HPCL with electrochemical detection methods at 12.5 (umol/kg, sc); format: functional; outline: as §4
Cavia porcellus [9] = assay: The level of 5-HT (hypothalamus) measured by means of HPCL with electrochemical detection methods at 12.5 (umol/kg, sc); format: functional; outline: as §4
Cavia porcellus [10] = assay: The level of 5-HT (prefrontal cortex) measured by means of HPCL with electrochemical detection methods at 12.5 (umol/kg, sc); format: functional; outline: as §4
Cavia porcellus [11] = assay: Effect of 50(umol/kg, sc) compound on guinea pig rectal temperature (Hypothermia); format: functional
Outline: (§5)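 Male guinea pigs housed individually at least 1 h before testing, groups of five. Compound given sc in 0.25% methylcellulose (equimolar citric acid for free bases), 5 mL/kg. Rectal probe inserted 3-4 cm; temperature read before dosing and at 60 min. Reported as change from the 0 min value, mean ± SEM (n=4-5).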

Rattus norvegicus [12] = assay: 5-HTP accumulation in Rat brain accumbens when Reserpine given 24 hr before decapitation & 45 & 30 min before 10 umol/kg test drug; format: functional
Outline: (§6)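 Rats reserpinized (5 mg/kg ip) 24 h before test compound (10 µmol/kg sc in saline, 1.0 mL/kg). NSD 1015 (100 mg/kg) given 15 min after test compound; decapitation 30 min later. Regions stored at -70 °C, homogenized in TCA, supernatant analysed by HPLC-electrochemical detection. Output is 5-HTP in µg/g wet tissue, mean ± SEM (striatum n=8, others n=4); one-way ANOVA with post hoc t-test.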

[13] = biological target: T1, 5-hydroxytryptamine receptor 1D; assay: as §2; format: cell-based; remark: listed apart in the source
Outline: as §3, with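 “protein).” for “protein). Radioligands: [3H]-8-OH-DPAT (5-HT1A), [3H]-5-HT (5-HT1D), [3H]U-86170 (D2).”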
Target sequence in this assay (P28221 whole entry): as the sequence (P28221 whole entry) above

Rattus norvegicus [14] = assay: 5-HTP accumulation in Rat brain hippocampus when Reserpine given 24 hr before decapitation & 45 & 30 min before 10 umol/kg test drug; format: functional; outline: as §6
Cavia porcellus [15] = assay: The level of 5-HIAA (prefrontal cortex) measured by means of HPCL with electrochemical detection methods at 50(umol/kg, sc); format: functional; outline: as §4
Rattus norvegicus [16] = assay: 5-HTP accumulation in Rat brain striatum when Reserpine given 24 hr before decapitation & 45 & 30 min before 10 umol/kg test drug; format: functional; outline: as §6
Cavia porcellus [17] = assay: The level of 5-HIAA(prefrontal cortex) measured by means of HPCL with electrochemical detection methods at 12.5 (umol/kg, sc); format: functional; outline: as §4
Cavia porcellus [18] = assay: The level of 5-HIAA (hypothalamus) measured by means of HPCL with electrochemical detection methods at 50(umol/kg, sc); format: functional; outline: as §4
[19] = biological target: T3, 5-hydroxytryptamine receptor 1A (Homo sapiens, UniProt P08908); assay: Compound was tested for binding affinity against cloned human 5-hydroxytryptamine 1A receptor expressed in CHO-K1 cells.; format: cell-based
T3 sequence (P08908 whole entry): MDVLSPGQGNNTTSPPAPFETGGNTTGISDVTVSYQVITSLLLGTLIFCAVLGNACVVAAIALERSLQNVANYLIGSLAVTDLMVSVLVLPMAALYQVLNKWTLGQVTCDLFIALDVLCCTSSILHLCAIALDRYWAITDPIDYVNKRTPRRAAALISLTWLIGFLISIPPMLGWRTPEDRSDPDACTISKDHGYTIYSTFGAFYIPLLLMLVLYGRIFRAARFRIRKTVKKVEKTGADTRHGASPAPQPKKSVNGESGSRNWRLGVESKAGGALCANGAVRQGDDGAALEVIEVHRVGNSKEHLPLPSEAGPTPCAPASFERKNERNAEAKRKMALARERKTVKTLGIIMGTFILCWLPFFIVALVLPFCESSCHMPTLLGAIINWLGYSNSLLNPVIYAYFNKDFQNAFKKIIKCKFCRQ
Outline: as §3, with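 “protein).” for “protein). Radioligands: [3H]-8-OH-DPAT (5-HT1A), [3H]-5-HT (5-HT1D), [3H]U-86170 (D2).”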

Cavia porcellus [20] = assay: Effect of 12.5 (umol/kg, sc) compound on guinea pig rectal temperature (Hypothermia); format: functional; outline: as §5
Rattus norvegicus [21] = assay: 5-HTP accumulation in Rat brain frontal cortex when Reserpine given 24 hr before decapitation & 45 & 30 min before 10 umol/kg test drug; format: functional; outline: as §6
[22] = biological target: T1, 5-hydroxytryptamine receptor 1D; assay: Compound was tested for binding affinity against human 5-hydroxytryptamine 1D receptor alpha clones expressed in human embryonic kidney (HEK 293) cells line.; format: cell-based, HEK293; outline: as §1
Target sequence in this assay (P28221 whole entry): as the sequence (P28221 whole entry) above

Cavia porcellus [23] = assay: The level of 5-HT (hypothalamus) measured by means of HPCL with electrochemical detection methods at 50(umol/kg, sc); format: functional; outline: as §4
Cavia porcellus [24] = assay: The level of 5-HIAA (prefrontal cortex) measured by means of HPCL with electrochemical detection methods at 6.250 (umol/kg, sc); format: functional; outline: as §4
Cavia porcellus [25] = assay: The level of 5-HIAA (hypothalamus) measured by means of HPCL with electrochemical detection methods at 6.250 (umol/kg, sc); format: functional; outline: as §4
Cavia porcellus [26] = assay: Effect of 6.250 (umol/kg, sc) compound on guinea pig rectal temperature (Hypothermia); format: functional; outline: as §5
Cavia porcellus [27] = assay: The level of 5-HT (prefrontal cortex) measured by means of HPCL with electrochemical detection methods at 6.250 (umol/kg, sc); format: functional; outline: as §4
[28] = biological target: T2, 5-hydroxytryptamine receptor 1B; assay: Compound was tested for binding affinity against cloned human 5-HT1D beta receptor expressed in CHO-K1 cells.; format: cell-based; outline: as §3
Cavia porcellus [29] = assay: Effect of 50(umol/kg, sc) compound on guinea pig rectal temperature; Hypothermia 0-60 delta degree C; format: functional; outline: as §5
Cavia porcellus [30] = assay: Effect of 12.5 (umol/kg, sc) compound on guinea pig rectal temperature; Hypothermia 0-60 delta degree C; format: functional; outline: as §5
Cavia porcellus [31] = assay: The level of 5-HT (prefrontal cortex) measured by means of HPCL with electrochemical detection methods at 25 (umol/kg, sc); format: functional; outline: as §4
Cavia porcellus [32] = assay: The level of 5-HT (hypothalamus) measured by means of HPCL with electrochemical detection methods at 25 (umol/kg, sc); format: functional; outline: as §4
Cavia porcellus [33] = assay: The level of 5-HIAA (prefrontal cortex) measured by means of HPCL with electrochemical detection methods at 25 (umol/kg, sc); format: functional; outline: as §4
Cavia porcellus [34] = assay: The level of 5-HIAA (hypothalamus) measured by means of HPCL with electrochemical detection methods at 25 (umol/kg, sc); format: functional; outline: as §4
Cavia porcellus [35] = assay: Effect of 25 (umol/kg, sc) compound on guinea pig rectal temperature (Hypothermia); format: functional; outline: as §5

## CCCN(CCC)CCc1c[nH]c2ccc(O)cc12
[1]
  logD: 1.24
[2]
  IC50: 820 nM
[3]
  IC50: 820 nM

## CN(C)CCc1c[nH]c2ccc(OCc3ccccc3)cc12
[1]
  logD: 2.28
[2]
  IC50: 25 nM
[3]
  IC50: 76 nM

## CN(C)CCc1c[nH]c2ccc(OS(=O)(=O)C(F)(F)F)cc12
[4]
  Ratio: 10
D(2) dopamine receptor
  Ki: 538 nM
[5]
  Ki: 32 nM
[1]
  logD: 1.41
[6]
  IC50: 98 nM
Cavia porcellus [7]
  Others: 129%
Cavia porcellus [8]
  Others: 66%
Cavia porcellus [9]
  Others: 97%
Cavia porcellus [10]
  Others: 104%
Cavia porcellus [11]
  Others: -1.72
Rattus norvegicus [12]
  5-HTP accumulation: 0.4 µg/g
  Accumulation: 81.6%
[13]
  Ki: 3.2 nM
Rattus norvegicus [14]
  5-HTP accumulation: 0.28 µg/g
  Accumulation: 100%
Cavia porcellus [15]
  Others: 46%
Rattus norvegicus [16]
  5-HTP accumulation: 0.28 µg/g
  Accumulation: 75.7%
Cavia porcellus [17]
  Others: 59%
Cavia porcellus [18]
  Others: 54%
[19]
  Ki: 40 nM
Cavia porcellus [20]
  Others: -1.7
Rattus norvegicus [21]
  5-HTP accumulation: 0.37 µg/g
  Accumulation: 78.8%
[22]
  IC50: 8.4 nM
Cavia porcellus [23]
  Others: 123%

## CCCN(CCC)CCc1c[nH]c2ccc(OCc3ccccc3)cc12
[1]
  logD: 3.08
[2]
  IC50: 470 nM
[3]
  IC50: 470 nM

## CCCN(CCC)C1CCc2cccc(O)c2C1 (stereo not drawn) [8-OH-DPAT]
Cavia porcellus [24]
  Others: 34%
Cavia porcellus [25]
  Others: 37%
Cavia porcellus [26]
  Others: 0.22
Cavia porcellus [27]
  Others: 126%

## NCCc1c[nH]c2ccc(OS(=O)(=O)C(F)(F)F)cc12
[4]
  Ratio: 5
D(2) dopamine receptor
  Ki: 658 nM
[5]
  Ki: 14 nM
[1]
  logD: -0.24
[13]
  Ki: 2.8 nM
[19]
  Ki: 18 nM

## CCCN(CCC)CCc1c[nH]c2ccc(OS(=O)(=O)C(F)(F)F)cc12
[4]
  Ratio: 1.3
D(2) dopamine receptor
  Ki: 502 nM
[1]
  logD: 2.21
[6]
  IC50: 660 nM
[28]
  Ki: 246 nM
[13]
  Ki: 190 nM
[19]
  Ki: 23 nM
[22]
  IC50: 170 nM

## CCN(CC)CCc1c[nH]c2ccc(OS(=O)(=O)C(F)(F)F)cc12
[4]
  Ratio: 14.3
D(2) dopamine receptor
  Ki: 637 nM
[1]
  logD: 1.31
[6]
  IC50: 530 nM
[13]
  Ki: 12 nM
[3]
  Ki: 171 nM
[19]
  Ki: 27 nM
[22]
  IC50: 21 nM

## COc1ccc(CNC(=O)/C=C/c2ccc3[nH]cc(CCN(C)C)c3c2)cc1
[5]
  Ki: 0.2 nM
[1]
  logD: 1.71
Cavia porcellus [29]
  Others: -2.62
Cavia porcellus [7]
  Others: 94%
[13]
  Ki: 0.3 nM
Cavia porcellus [15]
  Others: 37%
Cavia porcellus [18]
  Others: 49%
[19]
  Ki: 1.3 nM
Cavia porcellus [30]
  Others: -1.62
Cavia porcellus [23]
  Others: 121%

## CCN(CC)CCc1c[nH]c2ccc(OCc3ccccc3)cc12
[1]
  logD: 2.18
[2]
  IC50: 110 nM
[3]
  IC50: 110 nM

## CCN(CC)CCc1c[nH]c2ccc(O)cc12
[1]
  logD: 0.28
[2]
  IC50: 77 nM
[3]
  IC50: 77 nM

## CNS(=O)(=O)Cc1ccc2[nH]cc(CCN(C)C)c2c1
D(2) dopamine receptor
  Ki: > 218 nM
Cavia porcellus [31]
  Others: 119%
Cavia porcellus [32]
  Others: 122%
Cavia porcellus [33]
  Others: 129%
Cavia porcellus [34]
  Others: 133%
Cavia porcellus [35]
  Others: -0.14
